Publication PMC8848307 (Journal of medicinal chemistry, 2019)
Like-named read-outs stand apart in the source and are kept apart here.

What was measured:
other STAT proteins = details: cited from earlier work
Molm-16 xenograft tumor [1] = details: 100 mg/kg weekly dosing; cited from earlier work
Molm-16 xenograft tumor [2] = test: Antitumor efficacy in the Molm-16 xenograft model; assay type: in vivo, SCID mice
Outline: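 Molm-16 cells (3 × 10^6) injected subcutaneously in 5 mg/mL Matrigel into CB.17 SCID mice. At an average tumor volume of 150 mm3, mice were randomized and dosed intravenously at 25 or 50 mg/kg three times weekly, or at 50 mg/kg once weekly, for 3 weeks. Vehicle was 10% PEG400 + 90% PBS. Tumors and body weight were measured 2–3 times weekly, with volume = (length × width2)/2.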

STAT3 protein [3] = biological target: T1, STAT3 protein (Homo sapiens, UniProt P40763); test: Western blotting of STAT3 degradation in Molm-16 cells; assay type: cell-based; details: Western blot, Molm-16 and SU-DHL-1 cells
T1 sequence (P40763 whole entry): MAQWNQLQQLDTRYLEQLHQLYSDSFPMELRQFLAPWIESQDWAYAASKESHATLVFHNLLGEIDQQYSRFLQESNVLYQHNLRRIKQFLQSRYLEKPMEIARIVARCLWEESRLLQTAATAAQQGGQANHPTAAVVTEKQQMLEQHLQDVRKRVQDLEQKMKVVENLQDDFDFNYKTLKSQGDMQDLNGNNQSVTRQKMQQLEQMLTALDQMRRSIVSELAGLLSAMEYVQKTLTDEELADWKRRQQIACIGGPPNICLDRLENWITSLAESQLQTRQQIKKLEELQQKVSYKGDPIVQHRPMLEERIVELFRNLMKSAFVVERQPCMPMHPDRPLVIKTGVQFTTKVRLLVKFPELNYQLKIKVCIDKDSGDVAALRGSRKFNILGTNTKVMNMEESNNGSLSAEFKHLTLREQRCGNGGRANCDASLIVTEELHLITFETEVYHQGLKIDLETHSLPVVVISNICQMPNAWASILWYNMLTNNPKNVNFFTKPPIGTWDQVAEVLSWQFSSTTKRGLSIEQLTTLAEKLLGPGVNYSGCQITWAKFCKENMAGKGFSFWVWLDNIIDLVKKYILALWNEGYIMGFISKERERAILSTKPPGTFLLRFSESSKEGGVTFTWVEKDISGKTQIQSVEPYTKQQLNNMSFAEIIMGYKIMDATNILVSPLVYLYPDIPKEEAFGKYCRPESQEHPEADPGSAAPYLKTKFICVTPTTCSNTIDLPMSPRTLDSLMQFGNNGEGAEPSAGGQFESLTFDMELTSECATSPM

[4] = system: STAT1, STAT2, STAT4, STAT5A/B, and STAT6 proteins; test: Western blotting analysis of other STAT proteins in Molm-16 and SU-DHL-1 cells; assay type: cell-based; details: Molm-16 and SU-DHL-1 cell lines
Outline: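 Molm-16 cells were treated for 4 h and SU-DHL-1 cells for 18 h, with test compound at 0.01–10 μM and control compounds at 10 μM. Cells were lysed and run on SDS–PAGE, then transferred to PVDF and blocked 1 h in 5% blocker in TBST. Blots were probed with primary then secondary antibodies against STAT family members and developed by chemiluminescence.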

STAT3 protein [5] = biological target: T1, STAT3 protein; test: Pharmacodynamics in Molm-16 xenograft tumor tissue; assay type: in vivo, SCID mice
Outline: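 Molm-16 subcutaneous xenografts were grown in CB.17 SCID mice (3 × 10^6 cells in 5 mg/mL Matrigel). Mice received a single intravenous dose of test compound or vehicle (10% PEG400 + 90% PBS). Animals were euthanized at set time points, including 1 h and 72 h. Tumor lysates were immunoblotted for total STAT3 and pSTAT3Y705.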

STAT3 protein [6] = biological target: STAT3 protein (Mus musculus, UniProt P42227); test: Pharmacodynamics in native mouse spleen tissue; assay type: in vivo; details: single intravenous dose, 25 mg/kg, CD-1 mice
Chain of STAT3 protein (Mus musculus, UniProt P42227) (P42227 whole entry): as the sequence (P40763 whole entry) above, with E760D counted along it
Outline: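 Female CD-1 mice received a single intravenous dose of test compound or vehicle (10% PEG400 + 90% PBS). Mice were euthanized at set time points and spleens harvested. Native spleen lysates were immunoblotted for STAT3.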

[7] = 25 or 50 mg/kg three times per week

## NC(=O)CC[C@H](NC(=O)[C@@H]1CC[C@@H]2CCN(C(=O)CCCCCC#Cc3cccc4c3CN(C3CCC(=O)NC3=O)C4=O)C[C@H](NC(=O)c3cc4cc(C(F)(F)P(=O)(O)O)ccc4[nH]3)C(=O)N21)C(=O)NC(c1ccccc1)c1ccccc1 (stereo partly drawn) [SD-36, ((2-(((5S,8S,10aR)-8-(((S)-5-Amino-1-(benzhydrylamino)-1,5-dioxopentan-2-yl)carbamoyl)-3-(8-(2-(2,6-dioxopiperidin-3-yl)-1-oxoisoindolin-4-yl)oct-7-ynoyl)-6-oxodecahydropyrrolo-[1,2-a][1,5]diazocin-5-yl)carbamoyl)-1H-indol-5-yl)-difluoromethyl)phosphonic Acid]
Other STAT proteins
  affinity to other STAT proteins tested: much weaker affinity
Molm-16 xenograft tumor [1]
  tumor response: complete tumor regression
Molm-16 xenograft tumor [2]; 50 mg/kg once weekly for 3 weeks
  tumor response: very effective in inhibition of tumor growth
Molm-16 xenograft tumor [2]; [7]
  duration of dosing after which complete tumor regression was achieved: 2 weeks
  persistence of complete tumor regression after termination of the treatment: more than 2 weeks
Molm-16 xenograft tumor [2]; 25 or 50 mg/kg three times per week for 3 weeks intravenously
  tumor response: complete tumor regression
Molm-16 xenograft tumor [2]; efficacy experiment, Molm-16 xenograft mice
  weight loss or other signs of toxicity: no weight loss or other signs of toxicity
STAT3 protein [3]
  concentration very effective in reducing the level of STAT3 protein: ≥ 0.1 µM
[4]
  selectivity for degradation of STAT3 over other STAT members: > 100 fold
[4]; up to 10 μM
  effect on STAT1, STAT2, STAT4, STAT5A/B, and STAT6 proteins: little or no effect
STAT3 protein [5]; single dose
  persistence of STAT3 elimination in tumor tissue: > 3 days
STAT3 protein [5]; single dose 50 mg/kg, after 1 h
  reduction of total STAT3 and pSTAT3^Y705 proteins in xenograft tumor tissue: > 95%
STAT3 protein [6]
  persistence of STAT3 reduction in spleen: more than 48 h
  reducing STAT3 protein in native mouse spleen tissue: very effective
